TAAR1 antagonist – human TAAR1 antagonists, primary screen, Fluo-8 calcium fluorescence, CHO RD-HGA16 cells | 360,000 compounds, 1.5% hits | antagonist | AID 624466, 2012 | Trace amine-associated receptor 1 (Homo sapiens), Q96RJ0 | inhibition, % at 3 µM;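 active = inhibition above a per-plate cutoff, the mean inhibition of test compounds on that plate plus 3 SD, cut at about 49% in these data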;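 note: 0% = DMSO plus EC80 beta-PEA response and 100% = DMSO alone without agonist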
Target sequence (Q96RJ0 whole entry, looked up): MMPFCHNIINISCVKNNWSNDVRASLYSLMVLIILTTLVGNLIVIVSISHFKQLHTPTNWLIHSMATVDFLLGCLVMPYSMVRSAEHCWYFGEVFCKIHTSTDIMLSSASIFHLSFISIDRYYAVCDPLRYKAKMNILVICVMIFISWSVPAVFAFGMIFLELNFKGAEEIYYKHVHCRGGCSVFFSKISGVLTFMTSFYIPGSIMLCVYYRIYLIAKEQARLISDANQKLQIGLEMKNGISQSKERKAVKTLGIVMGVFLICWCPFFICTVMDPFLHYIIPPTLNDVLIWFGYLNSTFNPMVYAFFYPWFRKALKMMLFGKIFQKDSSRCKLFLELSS
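System: RD-HGA16 CHO cells with stable hTAAR1 and Gα16 | Probe or stimulus: EC80 β-phenethylamine stimulus | Dosing: 3 µM, single point | Times: Dye loading 75 min at 37 °C, then 30 min room temperature | Measured by: Fluo-8 calcium-sensitive fluorescence | Read-out basis: % inhibition of agonist calcium response | Replicates: n of 1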
CHO parental Ca – ATP-evoked calcium signal inhibitors, parental CHO, primary screen, counter-screen for OX1R antagonist project, cell-based, fluorescence, Fluo-8 calcium dye | 330,000 compounds, 0.63% hits | inhibition, % at 5.6 µM | parental CHO-K1, ATP-induced calcium, Fluo-8 fluorescence;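 active = inhibition above that plate's mean sample inhibition plus 3 SD, cut at about 26% in these data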;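 note: 0% = ATP-challenged DMSO wells and 100% = DMSO wells without ATP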
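Assay system – parental CHO cells · Reagent – ATP stimulus · Detection – intracellular calcium via Fluo-8 no-wash fluorescent dye · Evaluation – percent inhibition of ATP-evoked calcium rise, normalized to controls · Controls – ATP wells versus no-ATP DMSO wells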
GPR7 antag – GPR7 receptor antagonists, primary screen, cell-based, fluorescence, single concentration; Neuropeptides B/W receptor type 1 (Homo sapiens), P48145; GPR7-expressing cells, fluorescence antagonist assay; inhibition, % at 4.4 µM; 290,000 compounds, 1.1% hits; AID 1861, 2009; in the data active = inhibition above about 16%, passing the limit was not always enough;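 note: cells stimulated with the agonist NPW; 0% = agonist with vehicle and 100% = vehicle without agonist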
OX1R antag-1 – OX1R (HCRTR1) antagonists, primary screen, fluorescence, CHO/OX1R cells, Fluo-8 calcium, orexin A; Orexin/Hypocretin receptor type 1 (Homo sapiens), O43613; Fluo-8 calcium fluorescence; inhibition, % at 5 µM; 330,000 compounds, 0.43% hits; AID 434989, 2010;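 active = inhibition above its plate's threshold, mean inhibition of all tested compounds on the plate plus 3 SD, cut at about 37% in these data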;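 note: 0% = orexin A challenge wells and 100% = SB-334867-A antagonist wells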
Target sequence (O43613 whole entry, looked up): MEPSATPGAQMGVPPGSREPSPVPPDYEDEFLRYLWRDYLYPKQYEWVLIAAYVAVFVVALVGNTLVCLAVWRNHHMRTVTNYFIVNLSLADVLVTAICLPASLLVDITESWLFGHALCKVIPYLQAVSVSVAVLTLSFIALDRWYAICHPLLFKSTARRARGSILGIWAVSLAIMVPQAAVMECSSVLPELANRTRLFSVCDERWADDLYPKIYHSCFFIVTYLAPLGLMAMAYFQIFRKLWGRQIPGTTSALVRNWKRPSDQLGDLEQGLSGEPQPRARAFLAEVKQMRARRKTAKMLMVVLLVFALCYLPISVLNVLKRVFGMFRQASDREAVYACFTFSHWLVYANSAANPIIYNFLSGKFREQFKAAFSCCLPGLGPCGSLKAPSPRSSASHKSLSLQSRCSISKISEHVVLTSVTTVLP
TAAR1 agonist – human TAAR1 agonists, primary screen, Fluo-8 calcium fluorescence, CHO RD-HGA16 cells; Trace amine-associated receptor 1 (Homo sapiens), Q96RJ0; vehicle wells 0%, saturating PEA agonist 100%; activation, % at 3 µM; 360,000 compounds, 0.99% hits;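 active = activation above the mean activation of all test compounds in the run plus 3 SD, cut at about 38% in these data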
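Benchmarks: low control DMSO, high control PEA (EC100); System: CHO RD-HGA16 cells carrying human TAAR1 plus Gα16; Detection: Fluo-8 fluorescence, 5 s baseline then 140 s kinetic read; Schedule: 17-24 h plating, Fluo-8 75 min 37 °C, 30 min RT; Read-out basis: % activation from peak over basal fluorescence ratio, DMSO-to-PEA scaled.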
OX1R antag-2 – antagonists of human orexin 1 receptor (OX1R); Orexin/Hypocretin receptor type 1 (Homo sapiens), O43613; OX1R-expressing cells, FRET antagonist read-out; inhibition, % at 6.6 µM; 330,000 compounds, 1.8% hits; AID 485270, 2010; in the data active = inhibition mostly above about 38%, no sharp cut-off; inactive = mostly below about 40%;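 note: 0% = agonist challenge alone and 100% = reference antagonist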
TAAR1 ag conf – human TAAR1 agonists, retest of hits, confirmation, Fluo-8 calcium fluorescence, CHO RD-HGA16 cells | shares compounds with TAAR1 agonist | scaled: DMSO 0%, maximal phenethylamine 100% | activation, % at 3 µM | 2,400 compounds, 82% hits;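 active = activation above a cutoff set at the run's mean compound activation plus 3 SD, cut at about 39% in these data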
Ga16 ag counter – nonselective calcium mobilization agonists, CHO-Ga16 cells, counter-screen for hTAAR1 agonist project, cell-based, fluorescence, CHO-Ga16 parental line; activation, % at 3 µM; 2,400 compounds, 50% hits; AID 651787, 2012; Fluo-8 calcium fluorescence; normalized to maximal ATP response, DMSO zero; shares compounds with TAAR1 agonist;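 active = activation above the run cutoff, the mean activation over all tested wells plus 3 SD, cut at about 12% in these data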;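 note: 0% = DMSO wells and 100% = maximal ATP response on the peak over basal ratio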
TAAR1 desensitize – TAAR1 desensitization by agonist hits, confirmation, counter-screen for TAAR1 agonist project, cell-based, fluorescence, tachyphylaxis | shares compounds with TAAR1 agonist | CHO RD-HGA16 hTAAR1, Fluo-8 calcium, beta-PEA response inhibition | inhibition, % at 3 µM | 2,400 compounds, 46% hits;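 active = inhibition above the run cutoff, the mean inhibition of all test compounds plus 3 SD, cut at about 49% in these data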;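 note: beta-PEA stimulus applied at its EC80; loss of beta-PEA calcium signal after compound pretreatment read as receptor desensitization; 0% = DMSO with beta-PEA at EC80 and 100% = DMSO alone without agonist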
Ga16 nonsel ant – inhibition of ATP-evoked calcium response in CHO-Ga16 cells, counter-screen for TAAR1 agonist project, cell-based, fluorescence; CHO-Ga16 ATP-induced calcium, Fluo-8 fluorescence; 2,400 compounds, 39% hits; inhibition, % at 3 µM; shares compounds with TAAR1 agonist; AID 651952, 2012;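 active = inhibition above the plate's mean compound inhibition plus 3 SD, computed per plate, cut at about 22% in these data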;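 note: 0% = EC80 ATP with DMSO and 100% = DMSO wells without ATP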
An asterisk follows results filed as active; . = no result given. Compounds with a hit are over-represented: about 4.6% of the library has one in this group of screens.

SMILES	TAAR1 antagonist	CHO parental Ca	GPR7 antag	OX1R antag-1	TAAR1 agonist	OX1R antag-2	TAAR1 ag conf	Ga16 ag counter	TAAR1 desensitize	Ga16 nonsel ant
COc1ccc(-c2cc(C(=O)NCC(C)C)no2)cc1	42	-6	-9	-7	72*	20	-1	2	77*	20
O=C(OCC(=O)N1CCc2ccccc21)c1ccccn1	11	5	-1	-16	8	5	.	.	.	.
O=C(COC(=O)c1cc(=O)[nH]c2ccccc12)NCc1cccs1	-15	-11	-2	-6	1	25	.	.	.	.
Cc1cc(C)c2c(=O)n(CC(=O)Nc3ccc(Cl)cc3)sc2n1	80*	56*	-8	45*	87*	10	100*	61*	87*	68*
COCc1[nH]nc2c1C(c1ccc(F)cc1)N(Cc1ccccc1)C2=O (centres undefined)	-5	.	.	.	3	.	.	.	.	.
C[C@@H]1CN([C@@H](C)CO)S(=O)(=O)c2ccc(Br)cc2O[C@@H]1CN(C)Cc1ccc2c(c1)OCO2	9	.	.	.	1	.	.	.	.	.
O=C(O)c1ccc(-c2noc(-c3ccccc3C(F)(F)F)n2)cc1	14	10	.	11	82*	-6	28	20*	19	24*
CCOc1cc(CNCCc2ccc(S(N)(=O)=O)cc2)ccc1OCc1ccc(Cl)cc1	47	61*	51*	77*	69*	13	85*	46*	91*	72*
CC(C)(CNC(=O)c1ccc(S(=O)(=O)Nc2ccc(Cl)cc2)cc1)N1CCOCC1	21	0	.	2	65*	-1	45*	19*	28	23*
Cc1nc2ccc(NC(=O)C3CCN(S(=O)(=O)c4cccs4)CC3)cc2s1	-5	-6	10	-16	41*	16	8	12*	12	13
O=C(NCCN1CCc2ccccc2C1)C1CCN(S(=O)(=O)N2CCC3(CC2)OCCO3)CC1	-9	-11	-8	-15	16	31	.	.	.	.
N#Cc1ccc(C(=O)N2CCC3CC2c2cc(-c4ccccc4)ccc23)cc1 (centres undefined)	-14	.	.	.	0	.	.	.	.	.
CCOc1ccc(CCNC(=O)CN(C)S(=O)(=O)c2cccc3nsnc23)cc1OCC	0	-25	-9	-20	9	25	.	.	.	.
CCN(CC)c1ccc(/C=C2/C(=O)c3ccc(C(=O)O)cc3C2=O)cc1	103*	46	-1	83*	265*	33	214*	199*	105*	98*
c1ccc(-c2nc(-c3cccs3)[nH]c2-c2ccccc2)cc1	2	-20	-10	-7	4	13	.	.	.	.
CC(=O)Oc1ccc(-n2c(=O)c3ccccc3c3ccccc3c2=O)cc1	-14	-4	2	0	-1	2	.	.	.	.
COc1cc(NC(=O)c2nccn2C)cc(C(=O)Nc2cccc(C(F)(F)F)c2)c1	-5	-1	.	6	2	19	.	.	.	.
CC1CCN(c2ccc(NC(=O)Cc3ccccc3)cc2)CC1	53*	32	-19	-7	84*	15	-1	20*	1	13
Cc1ccc(NN2C(=O)C=C(c3ccccc3)C2=O)cc1	43	.	0	.	52*	.	27	20*	26	44*
C[C@@H]1ON(C)[C@H]2C[C@H]3c4[nH]c5c(-c6cccc(F)c6)cccc5c4CCN3C(=O)[C@@H]12	45	.	.	.	11	.	.	.	.	.
CC(C)c1ccc(CC(=O)N2CCC2(C)C(=O)Nc2cnc3ccccc3c2)cc1 (centres undefined)	17	.	.	.	5	.	.	.	.	.
O=C(Nc1ccc(Br)cc1)c1cc([N+](=O)[O-])cc([N+](=O)[O-])c1	11	6	-7	-12	11	28	.	.	.	.
Cc1ccc(N2C(N)=C(C#N)C(c3cccs3)C3=C2CC(C)(C)CC3=O)cc1 (centres undefined)	-12	-34	-6	-35	45*	9	39*	12*	0	5
COc1ccc(C(=O)O)cc1S(=O)(=O)NCc1ccccn1	-18	2	-7	-5	0	-2	.	.	.	.
CC(Oc1ccc(Br)cc1)C(=O)Nc1ccc(S(=O)(=O)N(C)C2CCN(C)CC2)cc1 (centres undefined)	99*	51*	.	40	140*	-4	140*	100*	102*	82*
SMILES	TAAR1 antagonist	CHO parental Ca	GPR7 antag	OX1R antag-1	TAAR1 agonist	OX1R antag-2	TAAR1 ag conf	Ga16 ag counter	TAAR1 desensitize	Ga16 nonsel ant
N=c1c2c(-c3ccccc3)c(-c3ccccc3)n(Cc3ccccc3)c2ncn1CCCn1ccnc1	-19	-31	-3	-11	61*	13	49*	15*	10	13
COc1ccc(CCNS(=O)(=O)CCNC(=O)c2ccccc2)cc1	19	-22	.	-27	20	2	.	.	.	.
NNc1nc(-c2ccccc2)nc2sc3c(c12)CCCC3	-17	-19	-8	-17	1	8	.	.	.	.
O=C(O)/C=C/C(=O)NCCc1ccc(Cl)cc1	44	-9	-11	-4	76*	5	97*	7	67*	-4
CNC(=O)COc1ccc2oc3c(c2c1)CCCC3	1	-14	-4	-9	0	38	.	.	.	.
CCCCOc1ccccc1C(=O)NNC(=S)NC(=O)c1ccccc1[N+](=O)[O-]	34	-9	-3	-1	85*	14	43*	43*	37	41*
COC(=O)c1c(N)sc(C(=O)NCCc2ccccc2)c1C	74*	.	-2	.	101*	.	86*	4	89*	22*

Screens deposited in PubChem by The Scripps Research Institute Molecular Screening Center.
